Experimental data from ChEMBL document CHEMBL1148836, “3-Substituted-(5-arylfuran-2-ylcarbonyl)guanidines as NHE-1 inhibitors” (Bioorg Med Chem Lett, 2007).

Assays:
Heart [1] = experiment: Cardioprotective effect against ischemia reperfusion injury in rat heart assessed as left ventricular end diastolic pressure at 10 uM; type: functional
Procedure, shortened: (§1)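 Isolated rat heart ischemia/reperfusion model. Hearts exposed to 10 µM compound for 10 min before ischemia. Read-outs are recovery of contractile function as rate-pressure product (% RPP) and left ventricular end-diastolic pressure (mmHg), each compared with a vehicle group. Values are means, n = 3 or higher.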

[2] = biological target: Sodium/hydrogen exchanger 1 (Homo sapiens, UniProt P19634); experiment: Inhibition of human NHE1 expressed in PS120 cells; type: cell-based
Procedure, shortened: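 PS120 variant cells selectively expressing human NHE-1. Inhibition measured as the effect on sodium-dependent pH recovery after imposed intracellular acidosis. IC50 values are means of three experiments.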

Heart [3] = experiment: Cardioprotective effect against ischemia reperfusion injury in rat heart assessed as recovery of rate pressure product at 10 uM; type: functional; procedure, shortened: as §1
Rattus norvegicus = experiment: Cardioprotective effect against ischemia reperfusion injury in rat myocardial infarction model assessed as ratio of infarction size to area at risk at 0.1 mg/kg, iv; type: functional, Myocardium
Procedure, shortened: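 Rat myocardial infarction model. Animals stabilized 20 min after left thoracotomy, then 45 min coronary artery occlusion and 90 min reperfusion. Compound given at 0.1 mg/kg as bolus intravenous injection 5 min before ischemia onset. Infarct size measured as a ratio to area at risk (IS/AAR, %), compared with vehicle. Means, n = 3 or higher.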

Chain of Sodium/hydrogen exchanger 1 (P19634 whole entry): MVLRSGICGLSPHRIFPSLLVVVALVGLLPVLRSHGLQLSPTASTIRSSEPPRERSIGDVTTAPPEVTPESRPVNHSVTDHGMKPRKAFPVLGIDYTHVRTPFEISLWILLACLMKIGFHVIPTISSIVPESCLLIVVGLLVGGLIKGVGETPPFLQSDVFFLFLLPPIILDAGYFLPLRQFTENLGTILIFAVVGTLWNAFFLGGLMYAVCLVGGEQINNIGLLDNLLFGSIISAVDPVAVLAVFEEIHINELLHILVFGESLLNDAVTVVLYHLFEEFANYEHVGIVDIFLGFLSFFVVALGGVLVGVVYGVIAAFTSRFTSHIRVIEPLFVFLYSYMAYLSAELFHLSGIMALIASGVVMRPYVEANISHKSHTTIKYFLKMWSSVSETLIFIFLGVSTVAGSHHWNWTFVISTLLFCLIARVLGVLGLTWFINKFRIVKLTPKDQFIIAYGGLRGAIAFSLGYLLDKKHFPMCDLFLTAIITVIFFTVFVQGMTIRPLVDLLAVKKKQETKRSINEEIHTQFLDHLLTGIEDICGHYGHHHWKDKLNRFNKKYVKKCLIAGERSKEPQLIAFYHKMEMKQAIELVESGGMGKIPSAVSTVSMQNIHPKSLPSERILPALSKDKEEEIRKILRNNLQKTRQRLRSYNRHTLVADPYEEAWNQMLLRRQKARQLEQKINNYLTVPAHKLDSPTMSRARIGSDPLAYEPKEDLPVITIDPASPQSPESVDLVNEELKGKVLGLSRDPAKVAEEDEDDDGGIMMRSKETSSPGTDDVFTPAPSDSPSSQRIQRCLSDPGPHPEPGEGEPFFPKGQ

Row | SMILES | IC50 [2] [µM] | Activity (Heart [1]) [mmHg] | Activity (Heart [3]) [%] | Activity (Rattus norvegicus) [%]
1 | N=C(N)NC(=O)c1oc(-c2ccccc2)cc1N | 2.3 | – | – | –
2 | N=C(N)NC(=O)c1oc(-c2cc(F)ccc2F)cc1N | 0.41 | – | – | –
3 | CC(=O)N(C)c1cc(-c2cccc(Cl)c2)oc1C(=O)NC(=N)N | > 30 | – | – | –
4 | CNc1cc(-c2ccccc2)oc1C(=O)N=C(N)N | 0.82 | – | – | –
5 | COc1ccc(Cl)cc1-c1cc(-c2ccccc2)c(C(=O)NC(=N)N)o1 | 5.6 | – | – | –
6 | Cc1cc(-c2cccc(Cl)c2)oc1C(=O)NC(=N)N | 0.024 | – | – | –
7 | CC(=O)N(C)c1cc(-c2ccccc2)oc1C(=O)NC(=N)N | > 30 | – | – | –
8 | COc1ccc(Cl)cc1-c1cc(N(C)C(C)=O)c(C(=O)NC(=N)N)o1 | 33 | – | – | –
9 | Cc1cccc(-c2cc(N)c(C(=O)NC(=N)N)o2)c1 | 0.77 | – | – | –
10 | N=C(N)NC(=O)c1oc(-c2cccc(Cl)c2)cc1-n1cccc1 | 3 | – | – | –
11 | CC(=O)Nc1cc(-c2ccccc2)oc1C(=O)N=C(N)N | 14 | – | – | –
12 | COc1ccc(F)cc1-c1cc(N)c(C(=O)NC(=N)N)o1 | 0.12 | – | – | –
13 | CC(=O)Nc1cc(-c2cccc(Cl)c2)oc1C(=O)NC(=N)N | 14 | – | – | –
14 | CC(C)c1ccc(C(=O)N=C(N)N)cc1S(C)(=O)=O [CARIPORIDE] | – | 24 | 48 | 41
15 | CCc1cc(-c2cccc(Cl)c2)oc1C(=O)NC(=N)N | 0.23 | – | – | –
16 | Cc1ccc(C)c(-c2cc(N)c(C(=O)NC(=N)N)o2)c1 | 0.072 | – | – | –
17 | CN(C)c1cc(-c2ccccc2)oc1C(=O)N=C(N)N | 0.12 | – | – | –

More lines, main results first:

Row | IC50 [2] [µM] | SMILES | Activity (Heart [1]) [mmHg] | Activity (Heart [3]) [%] | Activity (Rattus norvegicus) [%]
18 | 0.015 | COc1ccc(Cl)cc1-c1cc(N)c(C(=O)N=C(N)N)o1 | 29 | 27 | –
19 | 1.2 | NC(N)=NC(=O)c1oc(-c2ccccc2F)cc1N | 20 | 62 | –
20 | 0.15 | COc1ccccc1-c1cc(N)c(C(=O)N=C(N)N)o1 | 31 | 30 | 55
21 | 4.5 | COc1ccc(Cl)cc1-c1cc(NC(C)=O)c(C(=O)N=C(N)N)o1 | – | – | –
22 | 0.009 | CN(C)c1cc(-c2cc(Cl)ccc2Cl)oc1C(=O)NC(=N)N | – | – | –
23 | 16 | NC(N)=NC(=O)c1oc(-c2cccc(Cl)c2)cc1N1CCCCC1 | – | – | –
24 | > 30 | CC(=O)N(C)c1cc(-c2cc(Cl)ccc2Cl)oc1C(=O)N=C(N)N | – | – | –
25 | 0.68 | NC(N)=NC(=O)c1oc(-c2cccc(F)c2)cc1N | 25 | 49 | –
26 | 5.1 | N=C(N)NC(=O)c1oc(-c2cccc(Cl)c2)cc1N1CCCC1 | – | – | –
27 | 0.24 | Cc1ccccc1-c1cc(N)c(C(=O)N=C(N)N)o1 | 28 | 30 | 47
28 | 0.82 | CNc1cc(-c2cccc(Cl)c2)oc1C(=O)N=C(N)N | – | – | –
29 | 0.48 | NC(N)=NC(=O)c1oc(-c2cc(Cl)ccc2Cl)cc1N1CCCC1 | – | – | –
30 | 0.096 | CNc1cc(-c2cc(Cl)ccc2Cl)oc1C(=O)N=C(N)N | – | – | –
31 | 0.12 | CN(C)c1cc(-c2cccc(Cl)c2)oc1C(=O)N=C(N)N | – | – | –
32 | 0.01 | COc1ccc(Cl)cc1-c1cc(C)c(C(=O)N=C(N)N)o1 | 34 | 0.3 | –
33 | 0.016 | Cc1cc(-c2cc(Cl)ccc2Cl)oc1C(=O)NC(=N)N | – | – | –
34 | 0.15 | NC(N)=NC(=O)c1oc(-c2cccc(Cl)c2)cc1N | 27 | 33 | 53
35 | 0.48 | NC(N)=NC(=O)c1oc(-c2cc(Cl)ccc2Cl)cc1N1CCCCC1 | – | – | –
36 | 6.2 | CC(=O)Nc1cc(-c2cc(Cl)ccc2Cl)oc1C(=O)N=C(N)N | – | – | –
37 | 0.008 | N=C(N)NC(=O)c1oc(-c2cc(Cl)ccc2Cl)cc1N | – | – | –
38 | 0.012 | COc1ccc(Cl)cc1-c1cc(N(C)C)c(C(=O)N=C(N)N)o1 | 40 | 6.4 | –
39 | 0.13 | Cc1cc(-c2cc(F)ccc2F)oc1C(=O)N=C(N)N | – | – | –
